# From ChEMBL document CHEMBL1147223, “Saponins from Cussonia bancoensis and their inhibitory effects on nitric oxide production” (J Nat Prod, 2003)
# Experiments:
# RAW264.7 [1] = test: Inhibition of LPS-induced nitric oxide production in mouse RAW264.7 cells by Griess method; assay type: functional, cell-based
# Method in brief: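 RAW 264.7 murine macrophages were grown in DMEM with 10% FBS, penicillin and streptomycin at 37 °C under 5% CO2, then stimulated with LPS for 24 h. Nitrite in the medium was measured by Griess reaction (sulfanilamide/naphthylethylenediamine, 10 min at room temperature, A550) against a NaNO2 standard curve. IC50 is the concentration giving a 50% decrease in NO; values are the mean of four independent experiments.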
# RAW264.7 [2] = test: Cytotoxicity against LPS-stimulated mouse RAW264.7 cells by Griess method; assay type: cell-based
Structure (SMILES),IC50 (RAW264.7 [1]) [µM],IC50 (RAW264.7 [2]) [µM]
C[C@H]1[C@H](C)CC[C@]2(C(=O)O)CC[C@]3(C)C(=CC[C@@H]4[C@@]5(C)CC[C@H](O[C@@H]6OC[C@H](O)[C@H](O)[C@H]6O)[C@@](C)(CO)[C@@H]5CC[C@]43C)[C@H]12,47.9,124
CC(=N)NCCCC[C@H](N)C(=O)O [L-NIL],18.6,> 200
C[C@H]1[C@H](C)CC[C@]2(C(=O)O)CC[C@]3(C)C(=CC[C@@H]4[C@@]5(C)CC[C@H](O[C@@H]6O[C@H](CO)[C@@H](O)[C@H](O)[C@H]6O)[C@@](C)(CO)[C@@H]5CC[C@]43C)[C@H]12,22.1,126

# Continued, in another order:
IC50 (RAW264.7 [1]) [µM],Structure (SMILES),IC50 (RAW264.7 [2]) [µM]
2.6,C[C@H]1[C@H](C)CC[C@]2(C(=O)O)CC[C@]3(C)C(=CC[C@@H]4[C@@]5(C)CC[C@H](O)[C@@](C)(CO)[C@@H]5CC[C@]43C)[C@H]12,11
46.9,C[C@H]1[C@H](C)CC[C@]2(C(=O)O)CC[C@]3(C)C(=CC[C@@H]4[C@@]5(C)CC[C@H](O)C(C)(C)[C@@H]5CC[C@]43C)[C@H]12 [URSOLIC ACID],58.5
